In ChEMBL document CHEMBL1156274, “Potent arylsulfonamide inhibitors of tumor necrosis factor-alpha converting enzyme able to reduce activated leukocyte cell adhesion molecule shedding in cancer cell models” (J Med Chem, 2010):

How the values were obtained:
Interstitial collagenase = target: T1, Interstitial collagenase (Homo sapiens, UniProt P03956); test: Inhibition of MMP1 by fluorometric assay
T1 sequence (P03956 whole entry): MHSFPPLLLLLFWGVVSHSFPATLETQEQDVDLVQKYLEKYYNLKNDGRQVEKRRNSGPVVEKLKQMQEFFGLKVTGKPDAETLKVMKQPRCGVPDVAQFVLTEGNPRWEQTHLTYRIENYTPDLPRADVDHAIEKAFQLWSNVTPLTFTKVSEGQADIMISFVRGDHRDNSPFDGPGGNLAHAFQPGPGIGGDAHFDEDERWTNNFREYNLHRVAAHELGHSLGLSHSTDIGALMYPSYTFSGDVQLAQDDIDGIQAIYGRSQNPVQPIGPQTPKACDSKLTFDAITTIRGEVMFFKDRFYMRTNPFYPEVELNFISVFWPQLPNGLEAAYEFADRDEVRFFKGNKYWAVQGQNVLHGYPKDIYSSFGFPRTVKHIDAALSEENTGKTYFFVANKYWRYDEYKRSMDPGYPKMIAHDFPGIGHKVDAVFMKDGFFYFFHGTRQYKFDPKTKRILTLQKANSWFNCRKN

[1] = target: 72 kDa type IV collagenase (Homo sapiens, UniProt P08253)
72 kDa type IV collagenase, sequence (P08253 whole entry): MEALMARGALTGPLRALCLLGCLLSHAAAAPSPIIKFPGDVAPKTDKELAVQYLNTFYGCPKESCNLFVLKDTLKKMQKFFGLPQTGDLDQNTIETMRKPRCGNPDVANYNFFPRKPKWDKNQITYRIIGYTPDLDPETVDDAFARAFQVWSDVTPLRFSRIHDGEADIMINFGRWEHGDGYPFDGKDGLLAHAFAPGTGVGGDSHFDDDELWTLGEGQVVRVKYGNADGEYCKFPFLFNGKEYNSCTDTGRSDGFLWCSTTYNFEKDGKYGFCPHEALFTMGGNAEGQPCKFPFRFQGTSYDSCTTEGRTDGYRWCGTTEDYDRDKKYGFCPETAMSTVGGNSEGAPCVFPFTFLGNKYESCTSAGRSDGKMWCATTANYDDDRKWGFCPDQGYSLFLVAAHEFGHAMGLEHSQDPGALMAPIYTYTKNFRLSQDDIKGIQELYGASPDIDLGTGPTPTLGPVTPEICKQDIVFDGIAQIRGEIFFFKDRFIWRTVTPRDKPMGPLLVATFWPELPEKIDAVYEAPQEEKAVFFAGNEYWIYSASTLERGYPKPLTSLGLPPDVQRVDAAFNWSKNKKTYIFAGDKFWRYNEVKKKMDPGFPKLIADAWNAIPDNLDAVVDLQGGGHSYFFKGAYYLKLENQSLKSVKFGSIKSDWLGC

[2] = target: Matrix metalloproteinase-9 (Homo sapiens, UniProt P14780); test: Inhibition of MMP9 by fluorometric assay
Matrix metalloproteinase-9, sequence (P14780 whole entry): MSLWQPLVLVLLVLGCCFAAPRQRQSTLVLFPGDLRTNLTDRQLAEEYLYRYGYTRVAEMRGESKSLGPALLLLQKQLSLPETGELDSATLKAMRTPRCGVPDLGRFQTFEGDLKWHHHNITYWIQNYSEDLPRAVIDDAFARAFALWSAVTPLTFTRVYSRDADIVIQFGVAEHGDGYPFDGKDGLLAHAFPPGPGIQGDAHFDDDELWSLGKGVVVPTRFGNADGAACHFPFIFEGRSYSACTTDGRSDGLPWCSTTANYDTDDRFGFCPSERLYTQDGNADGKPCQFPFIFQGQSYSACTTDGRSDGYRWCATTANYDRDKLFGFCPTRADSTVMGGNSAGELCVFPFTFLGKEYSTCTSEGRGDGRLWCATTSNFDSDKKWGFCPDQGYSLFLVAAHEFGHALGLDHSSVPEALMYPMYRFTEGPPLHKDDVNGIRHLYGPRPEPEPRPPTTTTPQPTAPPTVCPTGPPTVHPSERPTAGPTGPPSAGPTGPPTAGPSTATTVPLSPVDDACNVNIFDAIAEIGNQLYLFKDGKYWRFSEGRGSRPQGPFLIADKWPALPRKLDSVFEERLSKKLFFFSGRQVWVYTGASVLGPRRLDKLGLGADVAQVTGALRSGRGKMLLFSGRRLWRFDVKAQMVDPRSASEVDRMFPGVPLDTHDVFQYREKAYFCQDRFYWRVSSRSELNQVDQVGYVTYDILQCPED

[3] = target: Matrix metalloproteinase-14 (Homo sapiens, UniProt P50281); test: Inhibition of human recombinant MMP14 by fluorometric assay
Summary of the method: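 Fluorogenic substrate Mca-Lys-Pro-Leu-Gly-Leu-Dap(Dnp)-Ala-Arg-NH2 (2 μM final). Enzymes: APMA-activated (2 mM, 2 h, 37 °C) pro-MMP-1 at 2.0 nM; MMP-14 catalytic domain at 1.0 nM. Each enzyme preincubated 4 h at 25 °C with seven inhibitor concentrations in Tris 50 mM pH 7.5, NaCl, CaCl2, Brij-35, 1% DMSO. Fluorescence (ex 325/em 395 nm) read every 15 s for 20 min.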

[4] = target: T2, Disintegrin and metalloproteinase domain-containing protein 17 (Homo sapiens, UniProt P78536); test: Inhibition of human recombinant ADAM17 by fluorometric assay
T2 sequence (P78536 whole entry, the tested form may be a part): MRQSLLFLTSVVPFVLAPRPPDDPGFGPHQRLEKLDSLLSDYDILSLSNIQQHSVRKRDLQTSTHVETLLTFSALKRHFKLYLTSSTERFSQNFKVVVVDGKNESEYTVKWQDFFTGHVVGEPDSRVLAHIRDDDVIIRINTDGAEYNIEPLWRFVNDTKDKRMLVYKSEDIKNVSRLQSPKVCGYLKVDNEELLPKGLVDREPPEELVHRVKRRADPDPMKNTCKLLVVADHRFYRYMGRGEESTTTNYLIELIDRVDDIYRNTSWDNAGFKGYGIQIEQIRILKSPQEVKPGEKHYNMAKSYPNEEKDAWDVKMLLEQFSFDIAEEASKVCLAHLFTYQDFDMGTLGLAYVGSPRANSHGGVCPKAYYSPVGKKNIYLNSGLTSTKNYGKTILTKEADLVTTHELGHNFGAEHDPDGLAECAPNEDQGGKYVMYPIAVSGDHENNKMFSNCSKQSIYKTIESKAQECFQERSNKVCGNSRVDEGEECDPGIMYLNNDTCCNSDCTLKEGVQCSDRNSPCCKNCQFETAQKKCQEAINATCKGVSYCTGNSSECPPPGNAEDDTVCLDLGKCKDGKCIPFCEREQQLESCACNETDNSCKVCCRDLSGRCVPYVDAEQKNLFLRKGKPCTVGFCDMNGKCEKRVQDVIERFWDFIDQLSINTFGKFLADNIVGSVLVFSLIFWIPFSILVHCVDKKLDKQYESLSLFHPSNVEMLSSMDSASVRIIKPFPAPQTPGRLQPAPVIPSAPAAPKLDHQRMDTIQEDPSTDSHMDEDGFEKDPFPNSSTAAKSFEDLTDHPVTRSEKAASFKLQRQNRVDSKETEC

[5] = target: T3, Disintegrin and metalloproteinase domain-containing protein 10 (Homo sapiens, UniProt O14672); test: Inhibition of human recombinant ADAM10 by fluorometric assay
T3 sequence (O14672 whole entry): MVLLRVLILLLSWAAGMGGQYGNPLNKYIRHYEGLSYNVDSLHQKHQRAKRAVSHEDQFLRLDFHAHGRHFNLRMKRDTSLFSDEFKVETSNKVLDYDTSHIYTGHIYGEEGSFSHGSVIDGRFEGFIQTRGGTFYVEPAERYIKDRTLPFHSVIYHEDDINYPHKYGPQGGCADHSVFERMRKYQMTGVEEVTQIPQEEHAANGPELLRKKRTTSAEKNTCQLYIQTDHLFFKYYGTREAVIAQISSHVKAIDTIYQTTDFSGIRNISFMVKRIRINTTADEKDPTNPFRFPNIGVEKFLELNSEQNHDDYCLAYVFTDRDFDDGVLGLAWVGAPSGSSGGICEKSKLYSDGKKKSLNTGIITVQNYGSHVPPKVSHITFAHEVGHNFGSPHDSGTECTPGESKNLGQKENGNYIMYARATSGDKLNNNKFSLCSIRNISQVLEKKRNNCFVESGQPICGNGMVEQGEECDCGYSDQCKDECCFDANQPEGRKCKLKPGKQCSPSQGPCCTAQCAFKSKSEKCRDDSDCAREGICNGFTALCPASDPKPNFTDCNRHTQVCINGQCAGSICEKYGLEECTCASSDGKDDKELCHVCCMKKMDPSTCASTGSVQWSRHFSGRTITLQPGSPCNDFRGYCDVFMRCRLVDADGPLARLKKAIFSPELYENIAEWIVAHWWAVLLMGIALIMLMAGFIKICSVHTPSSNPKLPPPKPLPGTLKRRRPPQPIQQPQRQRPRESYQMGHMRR
Summary of the method: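 Recombinant human ADAM-10 (20 nM) preincubated with seven inhibitor concentrations for 1 h at 37 °C in Tris 25 mM, ZnCl2 25 μM, Brij-35 0.005%, pH 9. Fluorogenic substrate Mca-Lys-Pro-Leu-Gly-Leu-Dap(Dnp)-Ala-Arg-NH2 at 10 μM final. Fluorescence (ex 325/em 395 nm) monitored every 15 s for 20 min. IC50 from initial velocities versus inhibitor-free control; mean of three independent experiments in duplicate.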

[6] = target: T2, Disintegrin and metalloproteinase domain-containing protein 17; conditions: A2774, at 10 µM
[7] = target: T2, Disintegrin and metalloproteinase domain-containing protein 17; test: Inhibition of ADAM17 in human A2774 cells assessed as inhibition of constitutive sALCAM release by ELISA; format: cell-based
[8] = target: T2, Disintegrin and metalloproteinase domain-containing protein 17; test: Inhibition of ADAM17 in human A2774 cells assessed as inhibition of pervanadate-induced sALCAM release by ELISA; format: cell-based
[9] = target: T2, Disintegrin and metalloproteinase domain-containing protein 17; test: Inhibition of ADAM17 in human A2774 cells assessed as inhibition of EGF-induced sALCAM release by ELISA; format: cell-based
[10] = target: T2, Disintegrin and metalloproteinase domain-containing protein 17; test: Inhibition of ADAM17 in human SKOV3 cells assessed as inhibition of constitutive sALCAM release by ELISA; format: cell-based, SK-OV-3
SK-OV-3 = test: Cytotoxicity against human SKOV3 cells after 72 hrs by MTT assay; format: cell-based; conditions: sk-ov-3, 72 h
Summary of the method: (§1)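 Cell lines grown in RPMI 1640 with 10% heat-inactivated FCS, 2 mM glutamine and penicillin-streptomycin at 37 °C, 5% CO2. Seeded at 2 × 10^3 cells/well and exposed to a range of inhibitor concentrations (DMSO stocks) for 24, 48 or 72 h at 37 °C. MTT added for 4 h, formazan dissolved in DMSO, absorbance read at 540 nm; mean of triplicates.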

[11] = target: T2, Disintegrin and metalloproteinase domain-containing protein 17; test: Inhibition of ADAM17 in human SKOV3 cells assessed as inhibition of EGF-induced sALCAM release by ELISA; format: cell-based, SK-OV-3
[12] = target: T2, Disintegrin and metalloproteinase domain-containing protein 17; test: Inhibition of ADAM17 in human MCF7 cells assessed as inhibition of constitutive sALCAM release by ELISA; format: cell-based
[13] = target: T2, Disintegrin and metalloproteinase domain-containing protein 17; test: Inhibition of ADAM17 in human MCF7 cells assessed as inhibition of pervanadate-induced sALCAM release by ELISA; format: cell-based
[14] = target: T2, Disintegrin and metalloproteinase domain-containing protein 17; test: Inhibition of ADAM17 in human MCF7 cells assessed as inhibition of EGF-induced sALCAM release by ELISA; format: cell-based
[15] = target: T2, Disintegrin and metalloproteinase domain-containing protein 17; test: Inhibition of ADAM17 in human MDA-MB-468 cells assessed as inhibition of constitutive sALCAM release by ELISA; format: cell-based
[16] = target: T2, Disintegrin and metalloproteinase domain-containing protein 17; test: Inhibition of ADAM17 in human MDA-MB-468 cells assessed as inhibition of pervanadate-induced sALCAM release by ELISA; format: cell-based
[17] = target: T2, Disintegrin and metalloproteinase domain-containing protein 17; test: Inhibition of ADAM17 in human MDA-MB-468 cells assessed as inhibition of EGF-induced sALCAM release by ELISA; format: cell-based
[18] = target: T2, Disintegrin and metalloproteinase domain-containing protein 17; test: Inhibition of ADAM17 in human GI-CA-N cells assessed as inhibition of constitutive sALCAM release by ELISA; format: cell-based
[19] = target: T2, Disintegrin and metalloproteinase domain-containing protein 17; test: Inhibition of ADAM17 in human GI-CA-N cells assessed as inhibition of pervanadate-induced sALCAM release by ELISA; format: cell-based
[20] = Cytotoxicity against human A2774 cells after 72 hrs by MTT assay; format: cell-based; conditions: a2774, 72 h; summary of the method: as §1
MCF7 = test: Cytotoxicity against human MCF7 cells after 72 hrs by MTT assay; format: cell-based; conditions: mcf7, 72 h; summary of the method: as §1
MDA-MB-468 = test: Cytotoxicity against human MDA-MB-468 cells after 72 hrs by MTT assay; format: cell-based; conditions: mda-mb-468, 72 h; summary of the method: as §1
[21] = Cytotoxicity against human GI-CA-N cells after 72 hrs by MTT assay; format: cell-based; summary of the method: as §1

| IC50 (Interstitial collagenase) | IC50 [1] | IC50 [2] | IC50 [3] | IC50 [4] | inhibition [6] | Structure (SMILES) | other results |
| --- | --- | --- | --- | --- | --- | --- | --- |
| 1.5 µM | 190 nM | 190 nM | 300 nM | 0.11 µM | – | CC(=O)NCC[C@@H](NS(=O)(=O)c1ccc(Br)cc1)C(=O)NO | IC50 [5]: 2300 nM |
| – | – | – | 210 nM | – | 32% | COc1ccc(S(=O)(=O)NCC(=O)NO)cc1 | – |
| – | – | – | – | 2.4 µM | 35% | O=C(CNS(=O)(=O)c1ccc(-c2ccccc2)cc1)NO | – |
| 5 µM | 390 nM | 430 nM | 1800 nM | 44 µM | – | O=C(NO)[C@@H](CCN1C(=O)c2ccccc2C1=O)NS(=O)(=O)c1ccc(-c2ccccc2C(F)(F)F)cc1 | – |
| – | 13 nM | 4.8 nM | 13 nM | 2.3 µM | 26% | COc1ccc(S(=O)(=O)N(CC(=O)NO)CC(C)C)cc1 | – |
| – | – | – | – | 120 µM | 0% | CC(C)ON(CC(=O)NO)S(=O)(=O)c1ccc(-c2ccccc2)cc1 | – |
| – | – | – | – | 0.16 µM | 33% | COc1ccc(S(=O)(=O)N(Cc2cccnc2)[C@@H](C(=O)NO)C(C)C)cc1.Cl [CGS-27023A] | IC50 [5]: 890 nM; IC50 [7]: 18 µM; IC50 [8]: 380 nM; IC50 [9]: 3.2 µM; IC50 [10]: 13 µM; Activity (SK-OV-3): Not Active; IC50 [11]: 110 nM; IC50 [12]: 6.9 µM; IC50 [13]: 750 nM; IC50 [14]: 3 µM; IC50 [15]: 1400 nM; IC50 [16]: 10 µM; IC50 [17]: 750 nM; IC50 [18]: 4.4 µM; IC50 [19]: 1100 nM; Activity [20]: Not Active; Activity (MCF7): Not Active; Activity (MDA-MB-468): Not Active; Activity [21]: Not Active |
| 110 µM | 5000 nM | 4100 nM | 9500 nM | 180 µM | 0% | COc1ccc(S(=O)(=O)N(CC(=O)NO)OC(C)C)cc1 | – |
| 1.1 µM | 190 nM | 170 nM | 240 nM | 10 µM | 0% | COc1ccc(S(=O)(=O)N(OC(C)C)[C@@H](C(=O)NO)C(C)C)cc1 | – |
